Here are results for 95 compounds from ChEMBL document CHEMBL4513216, “Probing the Open Global Health Chemical Diversity Library for Multistage-Active Starting Points for Next-Generation Antimalarials” (ACS Infect Dis, 2020).

The data set can be described thus: Toxicity liver stage against HepG2, at 10uM. In kind it is cell-based. Also noted: test concentration 10 uM, cell line HepG2-A16-CD81EGFP. The note with it: human, HepG2-A16-CD81EGFP cells; read-out: INHIBITION
In a few lines: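 Uninfected HepG2-A16-CD81EGFP cells, 3 × 10^3 per well, 1536-well, plated on prespotted compound at 10 μM final, parasite-free screening media added to match infected plates; puromycin 10 μM positive, DMSO 0.5% negative; run in parallel with 48 h PbLuc assay at 37 °C, 5% CO2; viability by CellTiter-Glo luminescence, normalized to controls.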

SMILES strings stand for the structures.

Turning to `CC(C)C[C@@H]1N[C@H](C(=O)NCC2CC2)Cc2c[nH]c3cccc1c23`, the cytotoxicity at 10 µM was 12.4%. As to `Cc1ccccc1N1CCN(C(=O)c2cnn(C(C)C)c2)C(C)C1` (stereo not given), the cytotoxicity at 10 µM was found to be 1.48%. As for `O=C(Nc1ccc2ncsc2c1)N1CCCN([C@H]2COC[C@@H]2O)CC1`, the cytotoxicity at 10 µM was -53.6%. With `c1ccc(-c2cc(CN3C[C@H]4CC[C@@H](C3)N(CC3CC3)C4)on2)cc1`, the cytotoxicity at 10 µM is -4%. As for `CN1CCN(c2ccccc2CNC(=O)Cc2ccccc2F)CC1`, the cytotoxicity at 10 µM is -1.1%. Under `CCc1noc(C)c1C(=O)N1CCCC1Cn1nc(C)cc1C` (stereo not given) stands -5.48%; under `Cn1cnnc1S(=O)(=O)Cc1cc(Cl)c2c(c1)OCO2`, -36.6%. Under `O=C(CN1C(=O)c2ccccc2C1=O)N1CCOC2(CCOCC2)C1` stands -5.15%; under `O=C(c1cnc(-c2ccccc2)s1)N1CCOC2(CCCC2)C1`, -1.52%. On to `CC1CCCCN1C(=O)c1nc2c(n1C(C)C)CCN(C(=O)C1CC1)C2` (stereo not given), for which the cytotoxicity at 10 µM worked out at 15.4%. As to `O=c1oc(-c2ccc(F)cc2)nn1CCS(=O)(=O)c1ccccc1`, the cytotoxicity at 10 µM was -0.924%. Take `Cc1nc(C)n(CC2CCCN(CCOc3ccccc3C#N)C2)n1` (stereo not given): the cytotoxicity at 10 µM came to 4.61%. Take `COCCN(Cc1ccccn1)C(=O)Nc1cccnc1-n1cccn1`: the cytotoxicity at 10 µM was found to be 1.06%.

Regarding `COCCc1noc(CN2CCC3(CCCO3)CCC2=O)n1` (stereo not given), the cytotoxicity at 10 µM was 5.35%.

For the compound `CCn1cnnc1C1CCN(C(=O)c2cccc(N(C)C)c2)CC1`, the cytotoxicity at 10 µM was determined as 1.54%. For the compound `Cc1cc(N2CCC(N(C)C(=O)c3ccccc3F)CC2)nc(C)n1`, the cytotoxicity at 10 µM stood at 25.5%.

Turning to `CCc1nnc(CN2CCCC(Cn3nc(C)nc3C)C2)o1` (stereo not given), the cytotoxicity at 10 µM amounted to 6.81%. As for `Cc1nc[nH]c1-c1nc2cc(S(=O)(=O)N3CCCC3)ccc2n1C`, the cytotoxicity at 10 µM was -14.2%. As for `Cn1cccc1C(=O)N1CCC2(CC1)c1nc[nH]c1CCN2S(C)(=O)=O`, the cytotoxicity at 10 µM was -0.359%. On to `COc1ccc(CNC(=O)NC(C)Cn2cccn2)cc1O` (stereo not given), for which the cytotoxicity at 10 µM is -3.1%. In the case of `COc1ccc(C(C)N2CCC(C(=O)NC3CC3)CC2)cc1Cl` (stereo not given), the cytotoxicity at 10 µM is -50.6%. As to `C[C@@H]1CN(Cc2ccsc2)C[C@]12CCN(Cc1cccnc1)C2=O`, the cytotoxicity at 10 µM stood at 7.62%.

Turning to `Cc1ccc(C(=O)Cc2c(Cl)nc3n(C)c(=O)n(C)c(=O)n23)cc1`, the cytotoxicity at 10 µM was -3.96%.

`CC(=O)N(C/C=C/c1ccccc1)CCO`: the cytotoxicity at 10 µM came to 4.64%. As to `Cc1ccc(CN2CCCC(c3cnccn3)C2)s1` (stereo not given), the cytotoxicity at 10 µM was 2.46%.

In the case of `CC(=O)N1CCC(C(=O)N2CCC(=Cc3cccc(F)c3)CC2)CC1`, the cytotoxicity at 10 µM came to 3.5%.

As for `CN1C(=O)CC(c2ccccc2)C12CCN(c1ncccn1)CC2` (stereo not given), the cytotoxicity at 10 µM was -99.4%. For the compound `OC1CCN(c2ccccc2NCc2nc(-c3cccs3)no2)CC1`, the cytotoxicity at 10 µM stood at 10.8%. Under `COCCN1CCO[C@@H]2CN(Cc3ccccn3)C[C@@H]2C1` stands -3.06%. As to `CCOCCCNC(=O)C1(C)CCC(=O)N1c1ccccc1OC` (stereo not given), the cytotoxicity at 10 µM turned out to be 2.89%. Consider `CN(C)c1ncc(NC(=O)N2CCC(CN3CCCC3)C2)cn1` (stereo not given), for which the cytotoxicity at 10 µM was found to be 3.88%. For the compound `CN1CCCCC[C@@H]2[C@@H]1[C@H](c1ccccc1)CN2C(=O)c1ccccn1`, the cytotoxicity at 10 µM is -24.5%.

Regarding `Cn1cccc1C(=O)NC1(C(=O)NCC2CC2)CCCC1`, the cytotoxicity at 10 µM is -3.29%. As for `CN(Cc1cccnc1)[C@@H]1CN(C(=O)c2ccno2)[C@@H]2CCCO[C@H]12`, the figure is -118%; as for `Cc1cc(NC(=O)CN2CCCC2c2c(C)nn(C)c2C)on1` (stereo not given), -2.9%; as for `O=C(c1c[nH]c(=O)c(Cl)c1)N1C[C@H]2CC[C@@H](C1)N(CC1CCC1)C2`, -153%.

For the compound `Cc1ccccc1OCCC(=O)N(C)Cc1c(C)noc1C`, the cytotoxicity at 10 µM was -8.73%. In the case of `COCCN1CCN(c2ccc(C)nn2)Cc2ccc(C)nc21`, the cytotoxicity at 10 µM is -104%. As for `CNC(=O)CC1CCN(C(=O)Nc2ccc(-c3cc[nH]n3)cc2)CC1`, the cytotoxicity at 10 µM stood at 6.8%. With `Cc1cc(C)n(CC2CCCCN2CCCS(=O)(=O)N(C)C)n1` (stereo not given), the cytotoxicity at 10 µM was found to be 2.32%. In the case of `CN(C)CC(=O)N1CCC2(CCN(Cc3ccccn3)C2=O)C1` (stereo not given), the cytotoxicity at 10 µM came to 1.23%. As to `O=C(c1nc(=O)[nH][nH]1)N1CCCC(c2cc(C(F)(F)F)[nH]n2)C1` (stereo not given), the cytotoxicity at 10 µM is -12.3%. Turning to `Cn1cnc2c1C(COCC1CCOCC1)CN(C(=O)c1ccoc1)C2` (stereo not given), the cytotoxicity at 10 µM is -7.8%. In the case of `Cc1nnc(NC(=O)NC2CCOc3ccccc32)s1` (stereo not given), the cytotoxicity at 10 µM was -13.4%. As for `CN(C)CCNc1cc(-c2ccccc2C(N)=O)c2cc[nH]c2n1`, the cytotoxicity at 10 µM was 0.343%.

Consider `COCCC(=O)N1CCOCC2(CCN(Cc3cccs3)C2)C1` (stereo not given), for which the cytotoxicity at 10 µM was -7.83%. As for `CCn1cnnc1CNC(=O)Cc1ccc2c(c1)OCCO2`, the figure is -3.27%; as for `Cc1nn(C)c(C)c1C1CCCN1C(=O)c1ccc(NC2CC2)nc1` (stereo not given), -2.85%. Consider `O=C(Nc1nnc(C(F)F)s1)NC(CCO)c1cccs1` (stereo not given), for which the cytotoxicity at 10 µM was -3.44%. As for `Fc1cnc(N2CC[C@@H](N3CCOCC3)[C@@H]2Cc2cccnc2)nc1`, the cytotoxicity at 10 µM amounted to 11.7%. As for `CSc1ccccc1CN1CCn2nc(CNC(C)=O)cc2C1`, the cytotoxicity at 10 µM was -17%. Take `CCc1nnsc1C(=O)NC(CC(C)C)C(=O)OC` (stereo not given): the cytotoxicity at 10 µM was 11.4%. Consider `CCN(CC)C(=O)CNC(=O)N1CCC(c2ccc(OC)cc2)C1` (stereo not given), for which the cytotoxicity at 10 µM is -5.51%. Under `Cc1ccsc1CCNC(=O)CCC1CCCCN1C` (stereo not given) stands -3.13%; under `O=c1c(NCCNCCO)c(N2CCN(c3ccccc3)CC2)c1=O`, -7.76%. In the case of `Cc1ccc2nc(C)cc(C(=O)NC(C)c3nnn[nH]3)c2c1` (stereo not given), the cytotoxicity at 10 µM was 7.8%.

Regarding `Cc1ccnn1-c1ccc(C(=O)N2CCCC(n3ccnc3)C2)cc1` (stereo not given), the cytotoxicity at 10 µM was -18.2%. Consider `COc1cccc(-c2cnc3n2CCC32CCN(C(C)=O)CC2)c1`, for which the cytotoxicity at 10 µM is -2.05%. As for `Cc1nc2cc(=O)[nH]n2c(C)c1CC(=O)Nc1cn[nH]c1`, the figure is 6.13%; as for `Cc1nnsc1C(=O)N1CCCC(n2nnc3cc(F)ccc32)C1` (stereo not given), 3.49%; as for `CN(Cc1cnn(C)c1)C(=O)NCc1csc(Br)c1`, 0.568%. On to `CCn1cc(C(=O)N2CCCC(c3nccs3)C2)cn1` (stereo not given), for which the cytotoxicity at 10 µM is -4.19%. `Cn1ccnc1CN1C(=O)CO[C@H]2CN(CCCc3ccccc3)C[C@H]21`: the cytotoxicity at 10 µM was found to be 4.22%.

As to `CC(C)CN1CCNC(=O)C12CCN(S(=O)(=O)c1ccc(F)cc1)CC2`, the cytotoxicity at 10 µM was -3.16%. Take `Cc1nc(N)nc(C)c1CC(=O)N1CCC2(CC1)OCCCC2O` (stereo not given): the cytotoxicity at 10 µM was -1.8%. As for `COc1ccc(C2(NCc3c(C)nc4c(C)cccn34)CCCC2)cc1`, the figure is 3.79%; as for `CC(Cn1cccn1)NCc1csc(-c2ncccn2)n1` (stereo not given), -14.7%; as for `CCn1nc(C(C)C)cc1C(=O)N1CC(OCc2ccccc2F)C1`, -4.62%. With `O=S(=O)(c1ccc(Cl)cc1)N1CCc2nc(C3CCNCC3)ncc2C1`, the cytotoxicity at 10 µM was -17.3%. As for `COC(=O)C(C)(C)NC(=O)c1cnc(Cc2ccc(F)cc2)s1`, the cytotoxicity at 10 µM is -0.538%. As to `CS(=O)(=O)N1CCO[C@@H]2CN(C(=O)Cc3cccs3)CC[C@@H]2C1`, the cytotoxicity at 10 µM was -108%. As for `CN(CCn1nc2ccccn2c1=O)CC(=O)N1CCCC1`, the cytotoxicity at 10 µM amounted to 7.08%. For the compound `O=C(CNc1ccc(OC2CCOC2)cc1)NCc1ccco1` (stereo not given), the cytotoxicity at 10 µM is 5.03%. In the case of `Cc1ccc(-c2cc(C(=O)N3CCCC3c3cccnc3)[nH]n2)o1` (stereo not given), the cytotoxicity at 10 µM was -1.41%. As for `Cc1ccc(C(=O)NCc2ccnc(C3CCCOC3)n2)s1` (stereo not given), the figure is 5.29%; as for `CCOC(=O)[C@@H]1[C@@H](O)C(=O)N(C)C12CCN(C(=O)c1ccco1)CC2`, -2.36%. Under `O=C1NCCN(CC2CC2)C12CCN(Cc1ccc3c(c1)OCO3)CC2` stands -1.06%. With `N#Cc1ccc(N2CC3(CCN(c4nccs4)C3)C2)nc1`, the cytotoxicity at 10 µM was -12.5%. In the case of `COc1ccc(OC2CCN(C(=O)CCc3n[nH]c(C)n3)CC2)cc1`, the cytotoxicity at 10 µM is 4.66%. In the case of `Cc1ccc(C(=O)N2CCSCC2)cc1N1CCNC1=O`, the cytotoxicity at 10 µM is -6.33%.

Turning to `Cc1nc(O)cc(C2(C)CCCNC2)n1` (stereo not given), the cytotoxicity at 10 µM was 2.98%.

With `Cn1cccc1C(=O)NCc1cnc2n1CCN(CC1CCOCC1)C2`, the cytotoxicity at 10 µM was -105%. As to `Cc1cc(C)n(CC2CN(Cc3ccccn3)CCO2)n1` (stereo not given), the cytotoxicity at 10 µM was -3.89%. Consider `CC(CNC(=O)N1CCNC(=O)CC1)Cc1cccs1` (stereo not given), for which the cytotoxicity at 10 µM was -5.62%. As for `CCOC(=O)CNC(=O)N1CCOC(CCc2ccccc2)C1` (stereo not given), the figure is -4.41%. With `CN1C[C@H]2CC[C@@H](C1)N(Cc1ccccc1OCCN1CCOCC1)C2`, the cytotoxicity at 10 µM is -3%. As for `CCN(CC)CCCNC(=O)Nc1c(C)cccc1C(C)C`, the cytotoxicity at 10 µM is -0.847%. In the case of `O=C(c1ccc(S(=O)(=O)N2CCSCC2)cc1)N1CCCCCC1`, the cytotoxicity at 10 µM was 13.9%. For `CCc1ncc(CN(CCc2ccccc2)Cc2cccs2)cn1`, the cytotoxicity at 10 µM turned out to be 2.44%. `Cn1cc(CN2CCCC(CCc3ccccc3C(F)(F)F)C2)cn1` (stereo not given): the cytotoxicity at 10 µM is -4.24%.

Turning to `COc1ccc(S(=O)(=O)C(F)(F)F)cc1NC(=O)CSC`, the cytotoxicity at 10 µM came out at 10.9%.

On to `O=C(c1nnn(-c2ccccc2F)c1-c1ccccn1)N1CCSCC1`, for which the cytotoxicity at 10 µM amounted to 1.32%. Turning to `Cn1nc(-c2cccs2)cc1[C@H]1CN2CC[C@H]1C[C@@H]2CNS(C)(=O)=O`, the cytotoxicity at 10 µM is -1.39%. Take `CCOC(=O)NC(CNC(=O)c1cccc(C)n1)CC(C)C` (stereo not given): the cytotoxicity at 10 µM amounted to 6.17%. For the compound `O=C(NCCn1ccnc1C1CCOC1)c1cccnc1` (stereo not given), the cytotoxicity at 10 µM is -0.757%.
